Reference: ChEMBL document CHEMBL3808334, “Synthesis and in vitro evaluation of novel triazine analogues as anticancer agents and their interaction studies with bovine serum albumin” (Eur J Med Chem, 2016)

How the values were obtained:
Type in all cases: functional
[1] = tested on: MDA-MB-468; experiment: Growth inhibition of human MDA-MB-468 cells assessed as cell growth at 10^-4 M incubated for 48 hrs by sulforhodamine B assay; conditions: MDA-MB-468, 48 h, read-out: Activity
[2] = tested on: KM12; experiment: Growth inhibition of human KM12 cells incubated for 48 hrs by sulforhodamine B assay; conditions: KM12, 48 h
Method in brief: (§1)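 Cells were plated at 5,000–40,000 per well according to doubling time and preincubated 24 h at 37 °C in 5% CO2; time-zero plates were then TCA-fixed. Five concentrations (10-fold or ½-log dilutions, DMSO stock) were incubated 48 h. Cells were TCA-fixed, stained with 0.4% SRB and read at 515 nm. GI50 was taken where [(Ti−Tz)/(C−Tz)]×100 = 50.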

[3] = Growth inhibition of human UACC62 cells incubated for 48 hrs by sulforhodamine B assay; conditions: UACC-62, 48 h; method in brief: as §1
[4] = Growth inhibition of human OVCAR8 cells incubated for 48 hrs by sulforhodamine B assay; conditions: OVCAR-8, 48 h; method in brief: as §1
[5] = Growth inhibition of human Caki1 cells incubated for 48 hrs by sulforhodamine B assay; conditions: CAKI-1, 48 h
Method in brief: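 Cells seeded at 5,000–40,000/well according to doubling time and preincubated 24 h at 37 °C, 5% CO2. Time-zero plates were TCA-fixed. DMSO concentrate was diluted in medium with 50 µg/ml gentamicin to give five concentrations (10-fold or ½ log steps), then exposed 48 h. Cells were TCA-fixed, stained with 0.4% SRB and read at 515 nm. Percent growth was taken against time-zero and control; GI50, TGI and LC50 derived.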

[6] = tested on: MDA-MB-231; experiment: Growth inhibition of human MDA-MB-231 cells assessed as cell growth at 10^-8 M incubated for 48 hrs by sulforhodamine B assay; conditions: MDA-MB-231, 48 h, read-out: Activity
[7] = tested on: NCI-H322M; experiment: Growth inhibition of human NCI-H322M cells assessed as cell growth at 10^-7 M incubated for 48 hrs by sulforhodamine B assay; conditions: read-out: Activity
[8] = Growth inhibition of human RXF393 cells assessed as cell growth at 10^-5 M incubated for 48 hrs by sulforhodamine B assay; conditions: RXF 393, 48 h, read-out: Activity
[9] = tested on: MDA-MB-468; experiment: Growth inhibition of human MDA-MB-468 cells assessed as cell growth at 10^-5 M incubated for 48 hrs by sulforhodamine B assay; conditions: MDA-MB-468, 48 h, read-out: Activity
[10] = Growth inhibition of human HOP92 cells assessed as cell growth at 10^-4 M incubated for 48 hrs by sulforhodamine B assay; conditions: HOP-92, 48 h, read-out: Activity
[11] = tested on: MDA-MB-231; experiment: Growth inhibition of human MDA-MB-231 cells assessed as cell growth at 10 uM incubated for 48 hrs by sulforhodamine B assay; conditions: MDA-MB-231, 48 h, read-out: Activity
[12] = tested on: K562; experiment: Growth inhibition of human K562 cells assessed as cell growth at 10^-8 M incubated for 48 hrs by sulforhodamine B assay; conditions: K562, 48 h, read-out: Activity
[13] = tested on: HT-29; experiment: Growth inhibition of human HT-29 cells assessed as cell growth at 10^-6 M incubated for 48 hrs by sulforhodamine B assay; conditions: HT-29, 48 h, read-out: Activity
[14] = Growth inhibition of human SF268 cells assessed as cell growth at 10^-8 M incubated for 48 hrs by sulforhodamine B assay; conditions: SF-268, 48 h, read-out: Activity
[15] = tested on: U-251; experiment: Growth inhibition of human U251 cells assessed as cell growth at 10^-8 M incubated for 48 hrs by sulforhodamine B assay; conditions: U-251, 48 h, read-out: Activity
[16] = tested on: Malme-3M; experiment: Growth inhibition of human MALME-3M cells assessed as cell growth at 10^-6 M incubated for 48 hrs by sulforhodamine B assay; conditions: read-out: Activity
[17] = Growth inhibition of human TK10 cells assessed as cell growth at 10^-6 M incubated for 48 hrs by sulforhodamine B assay; conditions: TK-10, 48 h, read-out: Activity
[18] = Growth inhibition of human Hs 578T cells assessed as cell growth at 10^-6 M incubated for 48 hrs by sulforhodamine B assay; conditions: read-out: Activity
[19] = Growth inhibition of human HL-60(TB) cells assessed as cell growth at 10^-5 M incubated for 48 hrs by sulforhodamine B assay; conditions: HL-60, 48 h, read-out: Activity
Method in brief: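 Cells plated at 5,000–40,000/well according to doubling time and preincubated 24 h at 37 °C, 5% CO₂, with time-zero plates TCA-fixed. Drugs were kept as DMSO concentrates at 400× the top concentration and diluted in medium with 50 µg/ml gentamicin. Five 10-fold or ½-log dilutions were run for 48 h, followed by SRB staining and A515. Percent growth = (Ti−Tz)/(C−Tz)×100, or (Ti−Tz)/Tz×100 when Ti<Tz.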

[20] = tested on: A549; experiment: Growth inhibition of human A549/ATCC cells assessed as cell growth at 10^-5 M incubated for 48 hrs by sulforhodamine B assay; conditions: A549, 48 h, read-out: Activity
Method in brief: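 Five-dose assay: five concentrations from 10-fold or ½-log serial dilutions. Cells are plated at 5,000–40,000 per well according to doubling time, grown 24 h, then exposed 48 h at 37 °C, 5% CO₂. Fixed with cold 50% TCA (final addition) for 60 min at 4 °C and stained with 0.4% SRB in 1% acetic acid. Bound dye is solubilized in 10 mM Tris base and read at 515 nm. GI₅₀ is where [(Ti−Tz)/(C−Tz)]×100 = 50, with a time-zero plate as Tz.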

[21] = tested on: KM12; experiment: Growth inhibition of human KM12 cells assessed as cell growth at 10^-5 M incubated for 48 hrs by sulforhodamine B assay; conditions: KM12, 48 h, read-out: Activity
[22] = Growth inhibition of human SNB75 cells assessed as cell growth at 10^-5 M incubated for 48 hrs by sulforhodamine B assay; conditions: SNB-75, 48 h, read-out: Activity
[23] = Growth inhibition of human HCC2998 cells assessed as cell growth at 10 uM incubated for 48 hrs by sulforhodamine B assay; conditions: HCC 2998, 48 h, read-out: Activity
Method in brief: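 Primary screen at one dose (10 µM) across 60 human cancer cell lines. Readout was growth percent relative to untreated control and time-zero.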

[24] = Growth inhibition of human prostate cancer cells incubated for 48 hrs by sulforhodamine B assay; conditions: Cancer cell lines; for CC50: read-out: LC50 (the source's name)
[25] = read-out: LC50 (the source's name)
[26] = read-out: pLC50 (the source's name) (converted)

Clc1ccc(-c2nc(Nc3ccc(-c4nc5ccccc5[nH]4)cc3)nc(N3CCOCC3)n2)cc1
growth at 100 µM [1]: -41%
GI50 ([2]; read-out: GI50): 0.37 µM
CC50 [2, 25]: 4.75 µM
TGI ([2]; read-out: TGI): 1.41 µM
GI50 ([2]; read-out: pGI50 (converted)): 0.372 µM
CC50 [2, 26]: 4.79 µM
TGI ([2]; read-out: pTGI (converted)): 1.41 µM
GI50 ([3]; read-out: GI50): 0.196 µM
TGI ([3]; read-out: TGI): 0.432 µM
GI50 ([3]; read-out: pGI50 (converted)): 0.195 µM
TGI ([3]; read-out: pTGI (converted)): 0.437 µM
GI50 ([4]; read-out: GI50): 1.12 µM
CC50 [4, 25]: 6.09 µM
TGI ([4]; read-out: TGI): 2.61 µM
GI50 ([4]; read-out: pGI50 (converted)): 1.12 µM
CC50 [4, 26]: 6.03 µM
TGI ([4]; read-out: pTGI (converted)): 2.63 µM
LC50 [5]: 5.23 µM
GI50 ([5]; read-out: GI50): 1.41 µM
TGI ([5]; read-out: TGI): 2.72 µM
GI50 ([5]; read-out: pGI50 (converted)): 1.41 µM
CC50 [5, 26]: 5.25 µM
TGI ([5]; read-out: pTGI (converted)): 2.69 µM
growth at 0.01 µM [6]: 93%
growth at 0.1 µM [7]: 94%
growth at 10 µM [8]: -79%
growth at 10 µM [9]: -71%
growth at 100 µM [10]: -67%
growth at 10 µM [11]: -76.7%
growth at 0.01 µM [12]: 96%
growth at 1 µM [13]: -39%
growth at 0.01 µM [14]: 98%
growth at 0.01 µM [15]: 99%
growth at 1 µM [16]: 111%
growth at 1 µM [17]: 110%
growth at 1 µM [18]: 43%
growth at 10 µM [19]: -71%
growth at 10 µM [20]: -81%
growth at 10 µM [21]: -81%
growth at 10 µM [22]: -91%
growth at 10 µM [23]: -89.9%
GI50 [24]: 0.41 µM
TGI [24]: 1.49 µM
CC50 [24]: 4.33 µM

c1ccc2[nH]c(-c3ccc(Nc4nc(N5CCCCC5)nc(N5CCOCC5)n4)cc3)nc2c1
growth at 100 µM [1]: -31%
GI50 ([2]; read-out: GI50): 2.85 µM
CC50 [2, 25]: > 100 µM
TGI ([2]; read-out: TGI): 9.54 µM
GI50 ([2]; read-out: pGI50 (converted)): 2.82 µM
CC50 [2, 26]: > 100 µM
TGI ([2]; read-out: pTGI (converted)): 9.55 µM
GI50 ([3]; read-out: GI50): 1.96 µM
TGI ([3]; read-out: TGI): 4.32 µM
GI50 ([3]; read-out: pGI50 (converted)): 1.95 µM
TGI ([3]; read-out: pTGI (converted)): 4.37 µM
GI50 ([4]; read-out: GI50): 3.24 µM
CC50 [4, 25]: > 100 µM
TGI ([4]; read-out: TGI): 14.3 µM
GI50 ([4]; read-out: pGI50 (converted)): 3.24 µM
CC50 [4, 26]: > 100 µM
TGI ([4]; read-out: pTGI (converted)): 14.1 µM
GI50 ([5]; read-out: GI50): 1.81 µM
TGI ([5]; read-out: TGI): 4.08 µM
GI50 ([5]; read-out: pGI50 (converted)): 1.82 µM
TGI ([5]; read-out: pTGI (converted)): 4.07 µM
growth at 0.01 µM [6]: 99%
growth at 0.1 µM [7]: 97%
growth at 10 µM [8]: -43%
growth at 10 µM [9]: -24%
growth at 100 µM [10]: -71%
growth at 10 µM [11]: 23.1%
growth at 0.01 µM [12]: 103%
growth at 1 µM [13]: 104%
growth at 0.01 µM [14]: 96%
growth at 0.01 µM [15]: 99%
growth at 1 µM [16]: 98%
growth at 1 µM [17]: 105%
growth at 1 µM [18]: 89%
growth at 10 µM [19]: -31%
growth at 10 µM [20]: 2%
growth at 10 µM [21]: -2%
growth at 10 µM [22]: 10%
growth at 10 µM [23]: -1.07%
GI50 [24]: 3.67 µM
TGI [24]: 9.13 µM
CC50 [24]: > 100 µM
